Experiment [1] concerns the target T1, Monoglyceride lipase (Homo sapiens) (UniProt Q99685).
T1 sequence (whole entry): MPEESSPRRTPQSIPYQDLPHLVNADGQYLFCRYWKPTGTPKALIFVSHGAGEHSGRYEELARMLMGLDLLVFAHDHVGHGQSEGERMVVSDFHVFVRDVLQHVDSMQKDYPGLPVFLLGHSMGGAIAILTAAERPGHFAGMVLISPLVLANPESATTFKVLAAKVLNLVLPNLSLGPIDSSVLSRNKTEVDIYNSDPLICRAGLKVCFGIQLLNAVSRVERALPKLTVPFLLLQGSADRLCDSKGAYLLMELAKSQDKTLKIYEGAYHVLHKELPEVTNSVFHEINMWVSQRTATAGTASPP
Kind of experiment: Inhibition of human MGL activity using [3H]2-oleoylglycerol substrate at 10 uM by liquid scintillation counting. Put shortly: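 Single-point screen on recombinant human MGL at 10 μM, with a parallel screen at 100 μM.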

Experiment [2] deals with T2, Monoglyceride lipase (Homo sapiens, UniProt Q99685).
T2 sequence (Q99685 whole entry): T1 sequence (whole entry)
Kind of experiment: Inhibition of human MGL activity using [3H]2-oleoylglycerol substrate by liquid scintillation counting. Put shortly: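 Recombinant human MGL was used, and inhibition was expressed as pIC50.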

Experiment [3] concerns the target T3, Fatty-acid amide hydrolase 1 (Homo sapiens, UniProt O00519).
T3 sequence (O00519 whole entry): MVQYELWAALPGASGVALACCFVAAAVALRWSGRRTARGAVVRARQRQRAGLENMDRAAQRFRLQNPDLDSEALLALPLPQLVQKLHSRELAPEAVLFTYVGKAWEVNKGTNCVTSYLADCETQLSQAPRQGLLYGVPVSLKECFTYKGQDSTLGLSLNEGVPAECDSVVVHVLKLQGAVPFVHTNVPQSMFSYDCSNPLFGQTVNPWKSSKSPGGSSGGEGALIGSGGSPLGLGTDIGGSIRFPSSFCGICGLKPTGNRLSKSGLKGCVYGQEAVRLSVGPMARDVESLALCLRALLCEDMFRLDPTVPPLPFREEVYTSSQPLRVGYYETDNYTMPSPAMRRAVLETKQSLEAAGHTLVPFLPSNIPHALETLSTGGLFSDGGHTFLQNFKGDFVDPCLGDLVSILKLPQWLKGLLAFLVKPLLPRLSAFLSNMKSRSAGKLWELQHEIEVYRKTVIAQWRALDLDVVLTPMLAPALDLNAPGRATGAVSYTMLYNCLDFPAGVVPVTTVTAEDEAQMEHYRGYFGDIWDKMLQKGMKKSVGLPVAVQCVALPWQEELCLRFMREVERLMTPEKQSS
Description: Inhibition of human recombinant FAAH-maltose binding protein.

Experiment [4] is filed under the species Homo sapiens. Kind of experiment: Selectivity ratio for human MGL activity to human recombinant FAAH.

In the case of `CCN(CC)SSN(CC)CC`, the inhibition in experiment [1] was > 50%. In addition, the IC50 in experiment [2] is 7.94 µM; in experiment [3] it was > 1000 µM.
For `CCCCCCCCCCCCCCCCN(CC)C(=S)SSC(=S)N(CC)CCCCCCCCCCCCCC`, in that order: > 50%, 10.5 µM and > 1000 µM.
For `CC1CCCC(C)N1C(=S)SSC(=S)N1C(C)CCCC1C` (stereo not drawn) the same measures were > 50%, 0.479 µM and > 1000 µM.
For `S=C(SSC(=S)N1CCN(C2CCCCC2)CC1)N1CCN(C2CCCCC2)CC1`, in that order: > 50%, 0.166 µM and > 1000 µM.
For the compound `S=C(SCSC(=S)N1CCOCC1)N1CCOCC1`, the inhibition in experiment [1] is > 50%. The half-maximal inhibitory concentration (IC50) in experiment [2] was 102 µM; in experiment [3] it was > 1000 µM.
In the case of `S=C(SSC(=S)N1CCC(Cc2ccccc2)CC1)N1CCC(Cc2ccccc2)CC1`, the inhibition in experiment [1] is > 50%. The IC50 in experiment [2] was 6.92 µM; in experiment [3], > 1000 µM.
For `S=C(SSC(=S)N1CCOCC1)N1CCOCC1` the same measures were > 50%, 0.219 µM and 79.4 µM.
Take `CCN(Cc1ccccc1)C(=S)SSC(=S)N(CC)Cc1ccccc1`: in experiment [1], the inhibition is > 50%. The values for the IC50 in experiment [2] and in experiment [3] were 4.07 µM and > 1000 µM, respectively.
For `C1CCN(SSN2CCCCC2)CC1`, in that order: > 50%, 9.55 µM and > 1000 µM.
For `CCN(CC)C(=S)CSC(=S)N(CC)CC` [(DIETHYLTHIOCARBAMOYL)METHYLENE DIETHYLCARBAMODITHIOATE] the same measures were > 50%, 19.1 µM and > 1000 µM.
Take `COc1nn(-c2ccc(NC(=O)OCc3ccccc3)c(C)c2)c(=O)o1`: the Selectivity ratio in experiment [4] was 3. The IC50 in experiment [2] is 0.0204 µM; in experiment [3], 0.0776 µM.
In turn, `CN(C)C(=O)n1nnnc1Cc1ccc(-c2ccccc2)cc1` had an IC50 in experiment [2] of 0.055 µM.
As to `S=C(SSC(=S)N1CCCCC1)N1CCCCC1` [BIS(PIPERIDINYLTHIOCARBONYL)DISULFIDE], the inhibition in experiment [1] is > 50%. For the same compound, the IC50 was 0.316 µM in experiment [2] and > 1000 µM in experiment [3].
For `CC1CCN(C(=S)SSC(=S)N2CCC(C)CC2)CC1` the same measures were > 50%, 0.269 µM and > 1000 µM.
For `CN(C(=S)SSC(=S)N(C)c1ccccc1)c1ccccc1` the same measures were > 50%, 0.741 µM and 33.9 µM.
For `CN1CCN(C(=S)SCSC(=S)N2CCN(C)CC2)CC1`, in that order: > 50%, 95.5 µM and > 1000 µM.
Consider `O=C(CSC(=S)N1CCOCC1)N1CCOCC1`, for which the inhibition in experiment [1] is > 50%. Further, the IC50 in experiment [2] is 219 µM; in experiment [3] it was > 1000 µM.
For `CN(C(=S)SSC(=S)N(C)C1CCCCC1)C1CCCCC1` the same measures were > 50%, 0.141 µM and 4.79 µM.
With `O=C(Nc1cccc(-c2ccccc2)c1)OC1CCCCC1`, the Selectivity ratio in experiment [4] was 0.57. For the same compound, the IC50 in experiment [2] was 10 µM; in experiment [3], 5.75 µM.
For the compound `CSC(=S)N1CCOCC1`, the inhibition in experiment [1] is > 50%. Also, the IC50 in experiment [2] and in experiment [3] was > 1000 µM throughout.
Consider `S=C(SSC(=S)N1CCCC1)N1CCCC1` [BIS(PYRROLIDINYLTHIOCARBONYL)DISULFIDE], for which, in experiment [1], the inhibition is > 50%. Further, the figures for the half-inhibitory concentration (IC50) in experiment [2] and in experiment [3] were 0.912 µM and > 1000 µM, respectively.
For `CN(C)C(=S)SC(=S)N(C)C` [BIS(DIMETHYLAMINETHIOCARBONYL)MONOSULFIDE], in that order: > 50%, 12.3 µM and > 1000 µM.
For `S=C(CSC(=S)N1CCOCC1)N1CCOCC1`, in that order: > 50%, 15.5 µM and > 1000 µM.
As to `CCN(CC)C(=S)SCSC(=S)N(CC)CC`, the inhibition in experiment [1] was > 50%. Further, the IC50 in experiment [2] is 20.9 µM; in experiment [3], > 1000 µM.
With `S=C(SSC(=S)N1CCc2ccccc2C1)N1CCc2ccccc2C1`, in experiment [1], the inhibition is > 50%. The figures for the IC50 in experiment [2] and in experiment [3] were 0.347 µM and > 1000 µM, respectively.
For `CCCCC/C=C\C/C=C\C/C=C\C/C=C\CCCCN1C(=O)CCC1=O`, the Selectivity ratio in experiment [4] turned out to be 1.95. In addition, the IC50 in experiment [2] was 1.12 µM; in experiment [3], 2.19 µM.
`S=C(SSC(=S)N(Cc1ccccc1)Cc1ccccc1)N(Cc1ccccc1)Cc1ccccc1` [BIS(DIBENZYLAMINETHIOCARBONYL)DISULFIDE]: the inhibition in experiment [1] was > 50%. The IC50 in experiment [2] was 9.55 µM; in experiment [3], > 1000 µM.
With `S=C(SSC(=S)N1CCCCCC1)N1CCCCCC1`, the inhibition in experiment [1] was > 50%. The IC50 was 0.813 µM in experiment [2] and > 1000 µM in experiment [3].
For `S=C(SSC(=S)N1CCSCC1)N1CCSCC1` the same measures were > 50%, 0.316 µM and 25.1 µM.
For `S=C(SSC(=S)N1CCN(Cc2ccccc2)CC1)N1CCN(Cc2ccccc2)CC1` the same measures were > 50%, 5.01 µM and 170 µM.
Turning to `CN(Cc1ccccc1)C(=S)SSC(=S)N(C)Cc1ccccc1`, the inhibition in experiment [1] is > 50%. Moreover, the IC50 in experiment [2] is 0.437 µM; in experiment [3], > 1000 µM.
As for `CCN(CC)C(=S)SC` [METHYLDIETHYL CARBAMODITHIOATE], the IC50 in experiment [2] and in experiment [3] was > 1000 µM in each case.
In the case of `CCN(CC)C(=O)CSC(=S)N(CC)CC` [(DIETHYLCARBAMOYL)METHYLENE DIETHYLCARBAMODITHIOATE], the inhibition in experiment [1] was > 50%. Besides, the IC50 in experiment [2] was 631 µM; in experiment [3], > 1000 µM.
On to `CN(C)C(=S)SSC(=S)N(C)C` [THIRAM], for which, in experiment [4], the Selectivity ratio came out at 45. In addition, in experiment [1], the inhibition was > 50%. In addition, the values for the half-inhibitory concentration (IC50) in experiment [2] and in experiment [3] were 0.977 µM and 44.7 µM, respectively.
Consider `CCCCC/C=C\C/C=C\C/C=C\C/C=C\CCCC(=O)C(F)(F)F` [ARACHIDONYL TRIFLUOROMETHYLKETONE], for which the Selectivity ratio in experiment [4] turned out to be 0.002. The IC50 in experiment [2] is 6.46 µM; in experiment [3], 0.0123 µM.
On to `CN(C)C(=S)SC(=S)N1CCOCC1`, for which the inhibition in experiment [1] was > 50%. The IC50 in experiment [2] was 6.46 µM; in experiment [3], > 1000 µM.
For `CCN(CC)C(=S)SSC(=S)N(CC)CC`, in that order: > 50%, 1.26 µM and 363 µM.
Consider `S=C(SSC(=S)N1CCCc2ccccc21)N1CCCc2ccccc21`, for which, in experiment [1], the inhibition was > 50%. For the same compound, the IC50 in experiment [2] was 0.741 µM; in experiment [3], > 1000 µM.
Take `C1CN(SSN2CCOCC2)CCO1` [DITHIODIMORPHOLINE]: the inhibition in experiment [1] was > 50%. For the same compound, the IC50 was 11.2 µM in experiment [2] and > 1000 µM in experiment [3].
For `S=C(SSC(=S)N1CCN(c2ccccc2)CC1)N1CCN(c2ccccc2)CC1` the same measures were > 50%, 0.49 µM and 135 µM.

Broadly, the inhibition is the relative decrease from the control value, in per cent. A lower inhibition goes with a response near the control. As a reminder, the IC50 is the point on the concentration scale where inhibition reaches its midpoint.
